Data taken from paper PMC6923801 (Journal of medicinal chemistry, 2019).

Biological target: human GPR68 (Homo sapiens, UniProt Q15743)
Experiment: GloSensor cAMP assay, proton-mediated Gs-cAMP production at human GPR68
Type: cell-based
Conditions: for Δ: difference of Log(αβ/KB) from that of 1; for Δ / −Log (KB) / Log (αβ/KB): human GPR68; for Log (α): affinity cooperativity; for Log (α) / Log (β): human GPR68, HEK293T, Gs-cAMP; for Log (α) / −Log (KB) / Log (αβ/KB) / Log (β): mean ± SEM; for −Log (KB): allosteric binding affinity from functional assay; for Log (αβ/KB): allosteric index; for Log (β): efficacy cooperativity
In short: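 HEK293T cells were transiently transfected with receptor and GloSensor cAMP plasmids, overnight (16–20 h). Cells were plated on poly-L-Lys in DMEM + 1% dFBS for 6–24 h, then loaded with 3.5 mM luciferin (HBSS, 20 mM TAPS, pH 8.40) for 1 h at 37 °C. Drug was applied in Ca/Mg-free HBSS pH buffers (MES 5.60–6.70, HEPES 6.80–8.20, TAPS 8.30–8.60) with 10 μM Ro 20-1724. Luminescence was read at 20–30 min.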

Chain of human GPR68 (Q15743 whole entry): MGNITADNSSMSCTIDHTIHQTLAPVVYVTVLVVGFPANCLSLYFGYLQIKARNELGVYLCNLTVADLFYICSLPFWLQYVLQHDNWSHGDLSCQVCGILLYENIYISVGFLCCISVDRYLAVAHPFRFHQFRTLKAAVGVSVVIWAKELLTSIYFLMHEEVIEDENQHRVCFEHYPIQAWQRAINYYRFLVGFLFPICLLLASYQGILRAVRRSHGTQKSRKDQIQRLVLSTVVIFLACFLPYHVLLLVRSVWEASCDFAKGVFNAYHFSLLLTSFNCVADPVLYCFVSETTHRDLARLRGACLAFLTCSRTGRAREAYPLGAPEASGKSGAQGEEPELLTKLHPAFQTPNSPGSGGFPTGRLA

Structure (SMILES)	Kb [µM]	Δ	Log (α)	−Log (KB)	Log (αβ/KB)	Log (β)
Nc1nc(NCCc2ccc(Oc3ccccc3)cc2)nc(-c2ccccc2CO)n1 [Compound 64, (2-(4-Amino-6-((4-phenoxyphenethyl)amino)-1,3,5-triazin-2-yl)-phenyl)methanol]	10	0.59	–	–	–	–
CC(C)Oc1ccc(-c2nc(N)nc(NCc3ccccc3)n2)c(CO)c1 [Compound 38, (2-(4-Amino-6-(benzylamino)-1,3,5-triazin-2-yl)-5-isopropoxyphenyl)methanol]	12.3	0.43	–	–	–	–
Nc1nc(NCc2ccccc2)nc(-c2cc(F)ccc2CO)n1 [Compound 24, (2-(4-Amino-6-(benzylamino)-1,3,5-triazin-2-yl)-4-fluorophenyl)-methanol]	26.3	0.38	–	–	–	–
Nc1nc(NCc2cccc(C(F)(F)F)c2)nc(-c2ccccc2CO)n1 [Compound 48, (2-(4-Amino-6-((3-(trifluoromethyl)benzyl)amino)-1,3,5-triazin-2-yl)phenyl)methanol]	7.76	0.76	–	–	–	–
COc1cccc(-c2nc(N)nc(NCc3ccccc3)n2)c1CO [Compound 29, (2-(4-Amino-6-(benzylamino)-1,3,5-triazin-2-yl)-6-methoxyphenyl)methanol]	69.2	−0.45	–	–	–	–
Nc1nc(NCc2ccccc2)nc(-c2c(F)cccc2CO)n1 [Compound 25, (2-(4-Amino-6-(benzylamino)-1,3,5-triazin-2-yl)-3-fluorophenyl)-methanol]	204	−0.12	–	–	–	–
CC(C)Oc1ccc(CNc2nc(N)nc(-c3ccccc3CO)n2)cc1 [Compound 57, (2-(4-Amino-6-((4-isopropoxybenzyl)amino)-1,3,5-triazin-2-yl)-phenyl)methanol]	10.2	0.38	–	–	–	–
Nc1nc(NCc2ccccc2)nc(-c2cc(Cl)ccc2CO)n1 [Compound 27, (2-(4-Amino-6-(benzylamino)-1,3,5-triazin-2-yl)-4-chlorophenyl)methanol]	32.4	0.47	–	–	–	–
Nc1nc(NCc2ccc(F)cc2)nc(-c2ccccc2CO)n1 [Compound 43, (2-(4-Amino-6-((4-fluorobenzyl)amino)-1,3,5-triazin-2-yl)-phenyl)methanol]	107	0.11	–	–	–	–
Nc1nc(NCCCCc2ccccc2)nc(-c2cc(Cl)ccc2CO)n1 [Compound 79, (2-(4-Amino-6-((4-phenylbutyl)amino)-1,3,5-triazin-2-yl)-4-chlorophenyl)methanol]	10.5	0.83	–	–	–	–
Nc1nc(NCCc2ccc(Oc3ccccc3)cc2)nc(-c2c(F)cccc2CO)n1 [Compound 75, (2-(4-Amino-6-((4-phenoxyphenethyl)amino)-1,3,5-triazin-2-yl)-3-fluorophenyl)methanol]	8.91	0.82	–	–	–	–
CCNc1nc(NCc2ccccc2)nc(-c2ccccc2CO)n1 [Compound 6, (2-(4-(Benzylamino)-6-(ethylamino)-1,3,5-triazin-2-yl)phenyl)-methanol]	23.4	0.03	–	–	–	–
Nc1nc(NCCc2ccccc2)nc(-c2ccccc2CO)n1 [Compound 61]	31.6	0.31	–	–	–	–
Nc1nc(NCCc2ccccc2)nc(-c2c(F)cccc2CO)n1 [Compound 72, (2-(4-Amino-6-(phenethylamino)-1,3,5-triazin-2-yl)-3-fluorophenyl)methanol]	9.12	0.82	–	–	–	–
Nc1nc(NCc2ccc(OC3CC3)cc2)nc(-c2ccccc2CO)n1 [Compound 58, (2-(4-Amino-6-((4-cyclopropoxybenzyl)amino)-1,3,5-triazin-2-yl)phenyl)methanol]	8.51	0.46	–	–	–	–
Nc1nc(NCCCc2ccccc2)nc(-c2ccccc2CO)n1 [Compound 62]	6.03	0.80	–	–	–	–
COc1cccc(CNc2nc(N)nc(-c3ccccc3CO)n2)c1 [Compound 54, (2-(4-Amino-6-((3-methoxybenzyl)amino)-1,3,5-triazin-2-yl)-phenyl)methanol]	77.6	−0.09	–	–	–	–
Nc1nc(NCc2ccccc2F)nc(-c2ccccc2CO)n1 [Compound 41, (2-(4-Amino-6-((2-fluorobenzyl)amino)-1,3,5-triazin-2-yl)-phenyl)methanol]	53.7	0.25	–	–	–	–
Nc1nc(NCc2cccc(Cl)c2)nc(-c2ccccc2CO)n1 [Compound 45, (2-(4-Amino-6-((3-chlorobenzyl)amino)-1,3,5-triazin-2-yl)-phenyl)methanol]	10.7	0.59	–	–	–	–
Cc1ccccc1CNc1nc(N)nc(-c2ccccc2CO)n1 [Compound 50, (2-(4-Amino-6-((2-methylbenzyl)amino)-1,3,5-triazin-2-yl)-phenyl)methanol]	20	0.26	–	–	–	–
Nc1nc(NCc2ccc(Oc3ccccc3)cc2)nc(-c2ccccc2CO)n1 [Compound 59, (2-(4-Amino-6-((4-phenoxybenzyl)amino)-1,3,5-triazin-2-yl)-phenyl)methanol]	6.46	0.83	–	–	–	–
Nc1nc(NCc2ccccc2)nc(-c2ccccc2)n1 [Compound 13, N^2-Benzyl-6-phenyl-1,3,5-triazine-2,4-diamine]	–	Inactive	Inactive	Inactive	Inactive	Inactive
CCOc1ccc(CNc2nc(N)nc(-c3ccccc3CO)n2)cc1 [Compound 56, (2-(4-Amino-6-((4-ethoxybenzyl)amino)-1,3,5-triazin-2-yl)-phenyl)methanol]	17	0.26	–	–	–	–
CC(=O)c1ccccc1-c1nc(N)nc(NCc2ccccc2)n1 [Compound 15, 1-(2-(4-Amino-6-(benzylamino)-1,3,5-triazin-2-yl)phenyl)ethan-1-one]	–	Weak PAM	Weak PAM	Weak PAM	Weak PAM	Weak PAM
Cc1cccc(CNc2nc(N)nc(-c3c(F)cccc3CO)n2)c1 [Compound 69, (2-(4-Amino-6-((3-methylbenzyl)amino)-1,3,5-triazin-2-yl)-3-fluorophenyl)methanol]	36.3	0.11	–	–	–	–
Nc1nc(NCCCc2ccc(Oc3ccccc3)cc2)nc(-c2ccccc2CO)n1 [Compound 65, (2-(4-Amino-6-((3-(4-phenoxyphenyl)propyl)amino)-1,3,5-triazin-2-yl)phenyl)methanol]	21.4	0.53	–	–	–	–
NCc1ccccc1-c1nc(N)nc(NCc2ccccc2)n1 [Compound 18, 6-(2-(Aminomethyl)phenyl)-N^2-benzyl-1,3,5-triazine-2,4-diamine]	138	−0.30	–	–	–	–
CNCc1ccccc1-c1nc(N)nc(NCc2ccccc2)n1 [Compound 19, N^2-Benzyl-6-(2-((methylamino)methyl)phenyl)-1,3,5-triazine-2,4-diamine]	–	Weak PAM	Weak PAM	Weak PAM	Weak PAM	Weak PAM
Nc1nc(NCc2ccccc2Cl)nc(-c2ccccc2CO)n1 [Compound 44, (2-(4-Amino-6-((2-chlorobenzyl)amino)-1,3,5-triazin-2-yl)-phenyl)methanol]	8.51	0.63	–	–	–	–
Nc1nc(NCc2ccccc2)nc(-c2c(Cl)cccc2CO)n1 [Compound 28, (2-(4-Amino-6-(benzylamino)-1,3,5-triazin-2-yl)-3-chlorophenyl)methanol]	37.2	0.25	–	–	–	–
